ChEMBL document CHEMBL1142686, “CoMFA, synthesis, and pharmacological evaluation of (E)-3-(2-carboxy-2-arylvinyl)-4,6-dichloro-1H-indole-2-carboxylic acids: 3-[2-(3-aminophenyl)-2-carboxyvinyl]-4,6-dichloro-1H-indole-2-carboxylic acid, a potent selective glycine-site NMDA receptor antagonist” (J Med Chem, 2005)
Values joined by “and” are separate entries in the source; they are usually repeats but may differ in a detail not shown here. Identical values can stand only once.

What was measured:
[1] = target: Glutamate NMDA receptor; assay: Antagonist activity of compound against rat N-methyl-D-aspartate glutamate receptor using 11 nM [3H]glycine; assay type: functional
[2] = system: Mus musculus; assay: In vivo effective dose to protect the mouse (DBA/2J) from audiogenic seizures upon intraperitoneal administration; assay type: functional; settings: ip
[3] = system: Mus musculus; assay: In vivo effective dose against harmaline induced cGMP elevation in mouse cerebellum upon intravenous administration; assay type: functional
[4] = system: Mus musculus; assay: In vivo effective dose of compound to protect mice from quinolinic acid seizures upon intravenous administration; assay type: functional
[5] = target: Glutamate NMDA receptor; assay: In vitro inhibitory concentration against binding of the [3H]glycine to strychnine-insensitive glycine binding sites of rat N-methyl-D-aspartate glutamate receptor; assay type: protein-complex assay
[6] = system: Rattus norvegicus; assay: In vivo effective dose to protect rats against maximal electroshock induced seizures upon intravenous administration; assay type: functional
Procedure, shortened: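 Maximal electroshock seizures in adult male CDF rats, compound iv, vehicle water, saline or 50 mM Tris base at 1 mL/kg.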

[7] = species on record: Rattus norvegicus; assay: In vitro inhibitory concentration against glutamate stimulated accumulation of cyclic GMP in neonatal rat cerebral slices; assay type: functional
[8] = system: Rattus norvegicus; assay: Reduction of infarct in rat with proximal middle cerebral artery occlusion at total dose of 16 mg/kg after 30 min initiation (duration of effect 6 h); assay type: functional
[9] = Half life was measured in rat following intravenous administration; assay type: ADME, organism-based; settings: in vivo
[10] = system: Rattus norvegicus; assay: Reduction of infarct volume in rat with distal middle cerebral artery occlusion at total dose of 126 mg/kg after -15 min of initiation (duration of effect 6 h); assay type: functional
[11] = system: Rattus norvegicus; assay: Reduction of infarct in rat with proximal middle cerebral artery occlusion at total dose of 123 mg/kg after 30 min initiation (duration of effect 6 h); assay type: functional
[12] = system: Rattus norvegicus; assay: Reduction of infarct in rat with proximal middle cerebral artery occlusion at total dose of 245 mg/kg after 480 min initiation (duration of effect 6 h); assay type: functional
[13] = system: Rattus norvegicus; assay: Reduction of infarct volume in rat with distal middle cerebral artery occlusion at total dose of 490 mg/kg after -15 min of initiation (duration of effect 6 h); assay type: functional
[14] = system: Rattus norvegicus; assay: Reduction of infarct volume in rat with distal middle cerebral artery occlusion at total dose of 135 mg/kg after 30 min of initiation (duration of effect 4 h); assay type: functional
[15] = system: Rattus norvegicus; assay: Reduction of infarct in rat with proximal middle cerebral artery occlusion at total dose of 245 mg/kg after 360 min initiation (duration of effect 6 h); assay type: functional
[16] = system: Rattus norvegicus; assay: Reduction of infarct volume in rat with distal middle cerebral artery occlusion at total dose of 245 mg/kg after -15 min of initiation (duration of effect 6 h); assay type: functional
[17] = system: Rattus norvegicus; assay: Reduction of infarct in rat with proximal middle cerebral artery occlusion at total dose of 31.5 mg/kg after 30 min initiation (duration of effect 6 h); assay type: functional
[18] = system: Rattus norvegicus; assay: Reduction of infarct in rat with proximal middle cerebral artery occlusion at total dose of 245 mg/kg after 30 min initiation (duration of effect 6 h); assay type: functional
[19] = system: Rattus norvegicus; assay: Reduction of infarct in rat with proximal middle cerebral artery occlusion at total dose of 245 mg/kg after 120 min initiation (duration of effect 6 h); assay type: functional
[20] = system: Rattus norvegicus; assay: Reduction of infarct in rat with proximal middle cerebral artery occlusion at total dose of 490 mg/kg after 30 min initiation (duration of effect 6 h); assay type: functional
[21] = system: Rattus norvegicus; assay: Reduction of infarct in rat with proximal middle cerebral artery occlusion at total dose of 245 mg/kg after 180 min initiation (duration of effect 6 h); assay type: functional
[22] = system: Rattus norvegicus; assay: Reduction of infarct in rat with proximal middle cerebral artery occlusion at total dose of 490 mg/kg after -15 min initiation (duration of effect 6 h); assay type: functional
[23] = system: Rattus norvegicus; assay: Reduction of infarct in rat with proximal middle cerebral artery occlusion at total dose of 62 mg/kg after 30 min initiation (duration of effect 6 h); assay type: functional
[24] = target: Glutamate NMDA receptor; assay: Antagonist activity of compound against rat N-methyl-D-aspartate glutamate receptor using [3H]glycine
[25] = target: Glutamate NMDA receptor; assay: Binding affinity against strychnine-insensitive glycine sites of rat N-methyl-D-aspartate glutamate receptor using [3H]glycine; assay type: protein-complex assay
Procedure, shortened: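 Strychnine-insensitive [3H]glycine binding to washed, Triton-treated rat cortical/hippocampal membranes. Triplicates with strychnine and 400 µg protein in 50 mM HEPES-KOH pH 7.4, 30 min at 4 °C. Ended by centrifugation; pellets counted by scintillation; nonspecific binding taken in 0.1 mM D-serine. IC50 = concentration halving specific binding, mean of two or more experiments, fitted by logistic nonlinear regression.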

[26] = system: Rattus norvegicus; assay: Reduction of infarct volume in rat with distal middle cerebral artery occlusion at total dose of 52 mg/kg after -15 min of initiation (duration of effect 6 h); assay type: functional
[27] = system: Rattus norvegicus; assay: Reduction of infarct volume in rat with distal middle cerebral artery occlusion at total dose of 52 mg/kg after 30 min of initiation (duration of effect 6 h); assay type: functional
[28] = system: Rattus norvegicus; assay: Reduction of infarct volume in rat with proximal middle cerebral artery occlusion at total dose of 52 mg/kg after 180 min of initiation (duration of effect 6 h); nd=Not determined; assay type: functional
[29] = system: Rattus norvegicus; assay: Reduction of infarct volume in rat with proximal middle cerebral artery occlusion at total dose of 52 mg/kg after -15 min of initiation (duration of effect 6 h); assay type: functional

SMILES: O=C(O)/C(=C/c1c(C(=O)O)[nH]c2cc(Cl)cc(Cl)c12)c1ccncc1
- IC50 [1]: 151 nM

SMILES: O=C(O)/C(=C/c1c(C(=O)O)[nH]c2cc(Cl)cc(Cl)c12)c1ccc(Cl)cc1Cl
- IC50 [1]: 116 nM

SMILES: O=C(NCCc1ccccc1)/C(=C/c1c(C(=O)O)[nH]c2cc(Cl)cc(Cl)c12)c1ccccc1
- IC50 [1]: 224 nM

SMILES: CN(C)C(=O)/C(=C/c1c(C(=O)O)[nH]c2cc(Cl)cc(Cl)c12)c1ccccc1
- IC50 [1]: 68 nM

SMILES: O=C(O)/C(=C/c1c(C(=O)O)[nH]c2cc(Cl)cc(Cl)c12)c1ccccn1
- IC50 [1]: 1020 nM

SMILES: O=C(O)/C(=C/c1c(C(=O)O)[nH]c2cc(Cl)cc(Cl)c12)c1ccc(Cl)cc1
- IC50 [1]: 65 nM

SMILES: N#C/C(=C/c1c(C(=O)O)[nH]c2cc(Cl)cc(Cl)c12)c1ccc(N)cc1
- IC50 [1]: 4660 nM

SMILES: COc1cccc(/C(=C\c2c(C(=O)O)[nH]c3cc(Cl)cc(Cl)c23)C(=O)O)c1
- IC50 [1]: 117 nM

SMILES: O=C(Nc1ccccc1)/C(=C/c1c(C(=O)O)[nH]c2cc(Cl)cc(Cl)c12)c1ccccc1
- IC50 [1]: 15 nM

SMILES: O=C(O)c1[nH]c2cc(Cl)cc(Cl)c2c1/C=C/C(=O)N1CCCCC1
- IC50 [1]: 38 nM

SMILES: O=C(O)/C(=C/c1c(C(=O)O)[nH]c2cc(Cl)cc(Cl)c12)c1ccccc1Cl
- IC50 [1]: 212 nM

SMILES: CN(C)c1cccc(/C(=C\c2c(C(=O)O)[nH]c3cc(Cl)cc(Cl)c23)C(=O)O)c1
- IC50 [1]: 225 nM

SMILES: O=C(O)/C(=C\c1c(C(=O)O)[nH]c2cc(Cl)cc(Cl)c12)c1ccccc1
- IC50 [1]: 157 nM

SMILES: COc1ccc(/C(=C\c2c(C(=O)O)[nH]c3cc(Cl)cc(Cl)c23)C(=O)O)cc1
- IC50 [1]: 136 nM

SMILES: O=C(O)/C(=C/c1c(C(=O)O)[nH]c2cc(Cl)cc(Cl)c12)c1cccnc1
- IC50 [1]: 126 nM

SMILES: CNC(=O)/C(=C/c1c(C(=O)O)[nH]c2cc(Cl)cc(Cl)c12)c1ccccc1
- IC50 [1]: 50 nM

SMILES: NC(=O)/C(=C/c1c(C(=O)O)[nH]c2cc(Cl)cc(Cl)c12)c1ccccc1
- IC50 [1]: 20 nM

SMILES: O=C(O)/C(=C/c1c(C(=O)O)[nH]c2cc(Cl)cc(Cl)c12)c1ccoc1
- IC50 [1]: 21 nM

SMILES: O=C(O)/C(=C/c1c(C(=O)O)[nH]c2cc(Cl)cc(Cl)c12)c1ccc(Br)cc1
- IC50 [1]: 29 nM

SMILES: O=C(O)/C(=C/c1c(C(=O)O)[nH]c2cc(Cl)cc(Cl)c12)c1ccsc1
- ED50 [2]: 18.6 mg/kg
- ED50 [3]: 35 mg/kg
- ED50 [4]: 29.5 mg/kg
- IC50 [5]: 9.6 nM
- ED50 [6]: 54.1 mg/kg
- IC50 [7]: 87 nM
- IC50 [1]: 14 nM

SMILES: Nc1cccc(/C(=C\c2c(C(=O)O)[nH]c3cc(Cl)cc(Cl)c23)C(=O)O)c1
- Reduction [8]: 12%
- half-life [9]: > 1 h
- ED50 [2]: 10.8 mg/kg
- Reduction [10]: 0%
- Reduction [11]: 49%
- Reduction [12]: 13%
- Reduction [13]: 32%
- ED50 [3]: 15 mg/kg
- ED50 [4]: 14.9 mg/kg
- IC50 [5]: 24.3 nM
- Reduction [14]: 28%
- Reduction [15]: 58% and 59%
- Reduction [16]: 13%
- ED50 [6]: 30.6 mg/kg
- Reduction [17]: 40%
- IC50 [7]: 364 nM
- Reduction [18]: 68% and 57% and 76% and 71%
- Reduction [19]: 50%
- Reduction [20]: 77%
- Reduction [21]: 41%
- Reduction [22]: 73%
- Reduction [23]: 48%

SMILES: O=C(O)/C(=C/c1c(C(=O)O)[nH]c2cc(Cl)cc(Cl)c12)c1ccccc1
- ED50 [2]: 12.2 mg/kg
- ED50 [3]: 59 mg/kg
- ED50 [4]: 37 mg/kg
- IC50 [5]: 10.9 nM
- IC50 [24]: 11 nM
- ED50 [6]: 29 mg/kg
- IC50 [7]: 282 nM

SMILES: O=C(O)/C(=C/c1c(C(=O)O)[nH]c2cc(Cl)cc(Cl)c12)c1cccc(NC(=O)c2ccccc2)c1
- IC50 [1]: 512 nM

SMILES: O=c1[nH]c2cc(Cl)ccc2c(O)c1-c1cccc(Oc2ccccc2)c1
- ED50 [2]: 1 mg/kg
- ED50 [3]: < 0.05 mg/kg
- ED50 [4]: 5.2 mg/kg
- IC50 [5]: 13.2 nM
- ED50 [6]: 3.5 mg/kg
- IC50 [7]: 31 nM

SMILES: O=C(O)/C(=C/c1c(C(=O)O)[nH]c2cc(Cl)cc(Cl)c12)c1cccc2ccccc12
- IC50 [1]: 145 nM

SMILES: O=C(O)/C(=C/c1c(C(=O)O)[nH]c2cc(Cl)cc(Cl)c12)c1ccc(F)cc1
- IC50 [1]: 35.5 nM

SMILES: CS(=O)(=O)Nc1ccc(/C(=C\c2c(C(=O)O)[nH]c3cc(Cl)cc(Cl)c23)C(=O)O)cc1
- IC50 [1]: 167 nM

SMILES: O=C(O)/C(=C/c1c(C(=O)O)[nH]c2cc(Cl)cc(Cl)c12)c1cccs1
- IC50 [1]: 9 nM

SMILES: Nc1cccc(/C(=C/c2c(C(=O)O)[nH]c3cc(Cl)cc(Cl)c23)C(=O)O)c1
- Ki [25]: 553 nM

SMILES: Cc1ccc(/C(=C\c2c(C(=O)O)[nH]c3cc(Cl)cc(Cl)c23)C(=O)O)cc1
- IC50 [1]: 105 nM

SMILES: O=C(O)/C(=C/c1c(C(=O)O)[nH]c2cc(Cl)cc(Cl)c12)c1ccco1
- IC50 [1]: 22 nM

SMILES: O=C(O)/C(=C/c1c(C(=O)O)[nH]c2cc(Cl)cc(Cl)c12)c1ccc(C(F)(F)F)cc1
- IC50 [1]: 89 nM

SMILES: O=C(NCc1ccccc1)/C(=C/c1c(C(=O)O)[nH]c2cc(Cl)cc(Cl)c12)c1ccccc1
- IC50 [1]: 31 nM

SMILES: COC(=O)Nc1cccc(/C(=C\c2c(C(=O)O)[nH]c3cc(Cl)cc(Cl)c23)C(=O)O)c1
- ED50 [2]: 8.5 mg/kg
- ED50 [3]: > 64 mg/kg
- ED50 [4]: > 64 mg/kg
- IC50 [5]: 114 nM
- ED50 [6]: > 128 mg/kg
- IC50 [7]: 840 nM
- IC50 [1]: 114 nM

SMILES: O=C(O)/C(=C/c1c(C(=O)O)[nH]c2cc(Cl)cc(Cl)c12)c1ccc([N+](=O)[O-])cc1
- IC50 [1]: 21 nM

SMILES: O=C(/C=C/c1c(C(=O)[O-])[nH]c2cc(Cl)cc(Cl)c12)Nc1ccccc1.[Na+] [GAVESTINEL SODIUM]
- ED50 [2]: > 25 mg/kg
- ED50 [4]: > 64 mg/kg
- IC50 [5]: 15.2 nM
- ED50 [6]: > 32 mg/kg
- IC50 [7]: 262 nM

SMILES: O=C(/C=C/c1c(C(=O)O)[nH]c2cc(Cl)cc(Cl)c12)Nc1ccccc1 [GAVESTINEL]
- IC50 [1]: 15 nM

SMILES: O=c1[nH]c2cc(Cl)c(Cl)c([N+](=O)[O-])c2[nH]c1=O [LICOSTINEL]
- Reduction [26]: 18%
- ED50 [2]: 3.7 mg/kg
- ED50 [3]: 3.5 mg/kg
- ED50 [4]: 14.7 mg/kg
- IC50 [5]: 20 nM
- Reduction [27]: 33% and 24%
- Reduction [28]: 28%
- Reduction [29]: 50%
- ED50 [6]: 46.3 mg/kg
- IC50 [7]: 183 nM
